# Reference: ChEMBL document CHEMBL1129413, “Synthesis and selective monoamine oxidase B-inhibiting properties of 1-methyl-1,2,3,6-tetrahydropyrid-4-yl carbamate derivatives: potential prodrugs of (R)- and (S)-nordeprenyl” (J Med Chem, 1996)
# Values joined by “and” are separate entries in the source; they are usually repeats but may differ in a detail not shown here. Equal entries are not always repeated.
# Experiments:
# [1] = Residual activity was obtained.; assay type: functional
# Method in brief: (§1)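 Male ICR mice (25-35 g), 25 µmol/kg/day ip in sterile saline for 3 days, n = 3; killed day 4, 24 h after last dose. Whole-brain mitochondria isolated by differential centrifugation, lysed in ice-cold water, membranes in 10 mM phosphate pH 7.4. Membranes preincubated 30 min at 37 °C with buffer (total), 3 × 10^-8 M clorgyline (MAO-B), 3 × 10^-7 M deprenyl (MAO-A), or both (residual).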
# Monoamine oxidase [2] = target: T1, Monoamine oxidase (Mus musculus, UniProt Q8BW75+Q64133); assay: The ability of the compound(25 umol/kg/day) to inactivate monoamine oxidase (MAO) was tested on brain mitochondrial membranes of mice, for 3 days.; assay type: functional; settings: 72 h; method in brief: as §1
# T1 sequence (Q8BW75 whole entry): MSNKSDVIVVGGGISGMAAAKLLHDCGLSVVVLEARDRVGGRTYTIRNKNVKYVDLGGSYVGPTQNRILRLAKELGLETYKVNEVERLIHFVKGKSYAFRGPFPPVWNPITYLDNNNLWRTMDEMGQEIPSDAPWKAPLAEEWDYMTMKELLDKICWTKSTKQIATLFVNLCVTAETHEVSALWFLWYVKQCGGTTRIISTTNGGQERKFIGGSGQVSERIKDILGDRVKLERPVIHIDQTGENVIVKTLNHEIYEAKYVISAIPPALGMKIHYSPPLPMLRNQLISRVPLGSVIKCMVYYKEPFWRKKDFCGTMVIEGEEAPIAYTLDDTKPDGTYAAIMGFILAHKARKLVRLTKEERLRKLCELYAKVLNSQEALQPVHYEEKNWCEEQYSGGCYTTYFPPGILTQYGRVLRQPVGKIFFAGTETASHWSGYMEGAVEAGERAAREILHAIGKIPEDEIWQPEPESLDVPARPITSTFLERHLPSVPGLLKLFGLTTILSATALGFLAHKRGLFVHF
# T1 sequence (Q64133 whole entry): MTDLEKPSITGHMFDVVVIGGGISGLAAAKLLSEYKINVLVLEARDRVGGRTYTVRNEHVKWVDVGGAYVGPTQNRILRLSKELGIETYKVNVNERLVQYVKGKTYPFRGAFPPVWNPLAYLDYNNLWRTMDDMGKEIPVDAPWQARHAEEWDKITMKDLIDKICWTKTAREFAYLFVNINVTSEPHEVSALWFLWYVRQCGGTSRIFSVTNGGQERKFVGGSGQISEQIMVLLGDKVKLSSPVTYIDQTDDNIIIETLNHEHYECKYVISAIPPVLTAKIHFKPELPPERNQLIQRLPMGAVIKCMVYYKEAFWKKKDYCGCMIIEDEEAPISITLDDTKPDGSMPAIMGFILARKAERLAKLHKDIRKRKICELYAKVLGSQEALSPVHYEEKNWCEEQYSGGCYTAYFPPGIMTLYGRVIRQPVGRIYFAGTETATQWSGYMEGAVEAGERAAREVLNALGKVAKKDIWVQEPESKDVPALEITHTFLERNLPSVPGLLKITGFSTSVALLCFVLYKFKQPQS
# [3] = Ratio of activities of MAO-B / MAO-A; assay type: functional
# [4] = target: T2, Amine oxidase [flavin-containing] B (Mus musculus, UniProt Q8BW75); assay: The ability of the compound(25 umol/kg/day) to inactivate monoamine oxidase B (MAO-B) was tested on brain mitochondrial membranes of mice, for 3 day.; assay type: functional; settings: 72 h; method in brief: as §1
# T2 sequence (Q8BW75 whole entry): T1 sequence (Q8BW75 whole entry)
# [5] = target: T3, Amine oxidase [flavin-containing] A (Mus musculus, UniProt Q64133); assay: The ability of the compound(25 umol/kg/day) to inactivate monoamine oxidase A(MAO-A) was tested on brain mitochondrial membranes of mice, for 3 day.; assay type: functional; settings: 72 h; method in brief: as §1
# T3 sequence (Q64133 whole entry): T1 sequence (Q64133 whole entry)
# [6] = target: T2, Amine oxidase [flavin-containing] B; assay: The ability (25 umol/kg/day) to inactivate monoamine oxidase B (MAO-B) was tested on brain mitochondrial membranes of mice, for 3 day; assay type: functional; settings: 72 h
# [7] = target: T3, Amine oxidase [flavin-containing] A; assay: The ability (25 umol/kg/day) to inactivate monoamine oxidase A(MAO-A) was tested on brain mitochondrial membranes of mice, for 3 day; assay type: functional; settings: 72 h
# [8] = Residual activity was obtained; assay type: functional
# Monoamine oxidase [9] = target: T1, Monoamine oxidase; assay: The ability (25 umol/kg/day) to inactivate monoamine oxidase (MAO) was tested on brain mitochondrial membranes of mice, for 3 days; assay type: functional; settings: 72 h
# [10] = target: T3, Amine oxidase [flavin-containing] A; assay: The ability (124 umol/kg/day) to inactivate monoamine oxidase A(MAO-A) was tested on brain mitochondrial membranes of mice, for 3 day; settings: 72 h
# [11] = target: T2, Amine oxidase [flavin-containing] B; assay: The ability (124 umol/kg/day) to inactivate monoamine oxidaseB (MAO-B) was tested on brain mitochondrial membranes of mice for 3 day; settings: 72 h
SMILES,Residual activity [1],Activity (Monoamine oxidase [2]),Ratio [3],Activity [4],Activity [5],Activity [6] [nmol/min/mg],Activity [7] [nmol/min/mg],Activity [8] [nmol/min/mg],Activity (Monoamine oxidase [9]) [nmol/min/mg],Activity [10] [nmol/min/mg],Activity [11] [nmol/min/mg]
C#CCN(C)[C@H](C)Cc1ccccc1 [SELEGILINE],0.24 nM and 0.44 nM,0.84 nM and 1.36 nM,0.72 and 0.66,0.46 nM and 0.7 nM,0.64 nM and 1.06 nM,,,,,,
C#CCN(C(=O)OC1=CCN(C)CC1)[C@@H](C)Cc1ccccc1,,,4.4,,,3.35,0.76,0.2,3.75,,
C#CCN(C(=O)OC1=CCN(C)CC1)[C@H](C)Cc1ccccc1,,,0.63,,,,,0.45,1.36,1.1,0.78
C#CCN[C@H](C)Cc1ccccc1 [RNORDEPRENYL],0.46 nM,1.31 nM,0.71,0.68 nM,1.07 nM,,,,,,
